Reference: ChEMBL document CHEMBL4689842, “EUbOPEN Chemogenomics Library wave 1” (2021)

System: Fibroblast
Experiment: Multiplex assay against human fibroblast
Type: toxicity, cell-based
In short: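 On a CQ1 microscope at 37°C and 5% CO2, live cells were imaged after compound addition. They had been stained at seeding with Hoechst33342, BioTracker Green Microtubule Cytoskeleton Dye, MitoTracker Red and Annexin V Alexa Fluor 680. CellPathfinder machine-learning gating assigned cells to Hoechst high-intensity objects or normal cells, normal cells to healthy, pyknosed or fragmented nuclei, and pyknosed cells to mitotic or apoptotic. Tubulin, mitochondrial-mass and membrane-permeability phenotypes are per cents of healthy-nucleus cells.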

[1] = 12 h, 1 µM, compound concentration 1 uM, replicate 1
[2] = 12 h, 1 µM, compound concentration 1 uM, replicate 2
[3] = 12 h, 10 µM, compound concentration 10 uM, replicate 1
[4] = 12 h, 10 µM, compound concentration 10 uM, replicate 2
[5] = 24 h, 1 µM, compound concentration 1 uM, replicate 1
[6] = 24 h, 1 µM, compound concentration 1 uM, replicate 2
[7] = 24 h, 10 µM, compound concentration 10 uM, replicate 1
[8] = 24 h, 10 µM, compound concentration 10 uM, replicate 2
[9] = 48 h, 1 µM, compound concentration 1 uM, replicate 1
[10] = 48 h, 1 µM, compound concentration 1 uM, replicate 2
[11] = 48 h, 10 µM, compound concentration 10 uM, replicate 1
[12] = 48 h, 10 µM, compound concentration 10 uM, replicate 2

COc1cc2ncn(-c3cc(OCc4ccccc4C(F)(F)F)c(C(N)=O)s3)c2cc1OC [GW843682X]
Population Apoptotic (%) [1]: 62%
Population Fragmented Nuclei (%) [1]: 29%
Population Healthy Nuclei (%) [1]: 40%
Population Hoechst High Intensity Objects (%) [1]: 14%
Population Membrane Permeable-Phenotype (%) [1]: 28%
Population Mitochondria Different-Phenotype (%) [1]: 2%
Population Mitotic Cells (%) [1]: 37%
Population Normal (%) [1]: 85%
Population Pyknosed Nuclei (%) [1]: 29%
Population Tubulin-Different-Phenotype (%) [1]: 54%
Total Cell Count [1]: 145
Population Apoptotic (%) [2]: 50%
Population Fragmented Nuclei (%) [2]: 9%
Population Healthy Nuclei (%) [2]: 80%
Population Hoechst High Intensity Objects (%) [2]: 10%
Population Membrane Permeable-Phenotype (%) [2]: 12%
Population Mitochondria Different-Phenotype (%) [2]: 10%
Population Mitotic Cells (%) [2]: 50%
Population Normal (%) [2]: 89%
Population Pyknosed Nuclei (%) [2]: 9%
Population Tubulin-Different-Phenotype (%) [2]: 20%
Total Cell Count [2]: 83
Population Apoptotic (%) [3]: 54%
Population Fragmented Nuclei (%) [3]: 18%
Population Healthy Nuclei (%) [3]: 40%
Population Hoechst High Intensity Objects (%) [3]: 17%
Population Membrane Permeable-Phenotype (%) [3]: 19%
Population Mitochondria Different-Phenotype (%) [3]: 29%
Population Mitotic Cells (%) [3]: 45%
Population Normal (%) [3]: 82%
Population Pyknosed Nuclei (%) [3]: 41%
Population Tubulin-Different-Phenotype (%) [3]: 88%
Total Cell Count [3]: 182
Population Apoptotic (%) [4]: 50%
Population Fragmented Nuclei (%) [4]: 13%
Population Healthy Nuclei (%) [4]: 75%
Population Hoechst High Intensity Objects (%) [4]: 6%
Population Membrane Permeable-Phenotype (%) [4]: 25%
Population Mitochondria Different-Phenotype (%) [4]: 88%
Population Mitotic Cells (%) [4]: 50%
Population Normal (%) [4]: 93%
Population Pyknosed Nuclei (%) [4]: 11%
Population Tubulin-Different-Phenotype (%) [4]: 98%
Total Cell Count [4]: 68
Population Apoptotic (%) [5]: 61%
Population Fragmented Nuclei (%) [5]: 27%
Population Healthy Nuclei (%) [5]: 45%
Population Hoechst High Intensity Objects (%) [5]: 16%
Population Membrane Permeable-Phenotype (%) [5]: 28%
Population Mitochondria Different-Phenotype (%) [5]: 7%
Population Mitotic Cells (%) [5]: 38%
Population Normal (%) [5]: 83%
Population Pyknosed Nuclei (%) [5]: 26%
Population Tubulin-Different-Phenotype (%) [5]: 66%
Total Cell Count [5]: 139
Population Apoptotic (%) [6]: 55%
Population Fragmented Nuclei (%) [6]: 11%
Population Healthy Nuclei (%) [6]: 74%
Population Hoechst High Intensity Objects (%) [6]: 5%
Population Membrane Permeable-Phenotype (%) [6]: 10%
Population Mitochondria Different-Phenotype (%) [6]: 19%
Population Mitotic Cells (%) [6]: 44%
Population Normal (%) [6]: 94%
Population Pyknosed Nuclei (%) [6]: 14%
Population Tubulin-Different-Phenotype (%) [6]: 17%
Total Cell Count [6]: 85
Population Apoptotic (%) [7]: 74%
Population Fragmented Nuclei (%) [7]: 14%
Population Healthy Nuclei (%) [7]: 41%
Population Hoechst High Intensity Objects (%) [7]: 21%
Population Membrane Permeable-Phenotype (%) [7]: 25%
Population Mitochondria Different-Phenotype (%) [7]: 32%
Population Mitotic Cells (%) [7]: 25%
Population Normal (%) [7]: 78%
Population Pyknosed Nuclei (%) [7]: 43%
Population Tubulin-Different-Phenotype (%) [7]: 94%
Total Cell Count [7]: 171
Population Apoptotic (%) [8]: 50%
Population Fragmented Nuclei (%) [8]: 13%
Population Healthy Nuclei (%) [8]: 69%
Population Hoechst High Intensity Objects (%) [8]: 9%
Population Membrane Permeable-Phenotype (%) [8]: 41%
Population Mitochondria Different-Phenotype (%) [8]: 91%
Population Mitotic Cells (%) [8]: 50%
Population Normal (%) [8]: 90%
Population Pyknosed Nuclei (%) [8]: 17%
Population Tubulin-Different-Phenotype (%) [8]: 97%
Total Cell Count [8]: 67
Population Apoptotic (%) [9]: 52%
Population Fragmented Nuclei (%) [9]: 39%
Population Healthy Nuclei (%) [9]: 38%
Population Hoechst High Intensity Objects (%) [9]: 18%
Population Membrane Permeable-Phenotype (%) [9]: 21%
Population Mitochondria Different-Phenotype (%) [9]: 7%
Population Mitotic Cells (%) [9]: 47%
Population Normal (%) [9]: 81%
Population Pyknosed Nuclei (%) [9]: 21%
Population Tubulin-Different-Phenotype (%) [9]: 65%
Total Cell Count [9]: 130
Population Apoptotic (%) [10]: 75%
Population Fragmented Nuclei (%) [10]: 22%
Population Healthy Nuclei (%) [10]: 73%
Population Hoechst High Intensity Objects (%) [10]: 9%
Population Membrane Permeable-Phenotype (%) [10]: 13%
Population Mitochondria Different-Phenotype (%) [10]: 1%
Population Mitotic Cells (%) [10]: 25%
Population Normal (%) [10]: 90%
Population Pyknosed Nuclei (%) [10]: 3%
Population Tubulin-Different-Phenotype (%) [10]: 53%
Total Cell Count [10]: 120
Population Apoptotic (%) [11]: 61%
Population Fragmented Nuclei (%) [11]: 27%
Population Healthy Nuclei (%) [11]: 45%
Population Hoechst High Intensity Objects (%) [11]: 19%
Population Membrane Permeable-Phenotype (%) [11]: 24%
Population Mitochondria Different-Phenotype (%) [11]: 13%
Population Mitotic Cells (%) [11]: 38%
Population Normal (%) [11]: 80%
Population Pyknosed Nuclei (%) [11]: 27%
Population Tubulin-Different-Phenotype (%) [11]: 95%
Total Cell Count [11]: 177
Population Apoptotic (%) [12]: 50%
Population Fragmented Nuclei (%) [12]: 29%
Population Healthy Nuclei (%) [12]: 55%
Population Hoechst High Intensity Objects (%) [12]: 16%
Population Membrane Permeable-Phenotype (%) [12]: 6%
Population Mitochondria Different-Phenotype (%) [12]: 21%
Population Mitotic Cells (%) [12]: 50%
Population Normal (%) [12]: 83%
Population Pyknosed Nuclei (%) [12]: 14%
Population Tubulin-Different-Phenotype (%) [12]: 92%
Total Cell Count [12]: 162
